Assay results published in PubChem BioAssay AID624466 (The Scripps Research Institute Molecular Screening Center, 2012).
“And” between values parts separate entries of the source, which are not always exact repeats. Equal values may be shown once. In all, about 360,000 compounds went through this assay and about 5,400 (1.5%) were called active.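 The calls were made as follows: active = inhibition above a per-plate cutoff, the mean inhibition of test compounds on that plate plus 3 SD (cut at about 49% in these data); inactive = the rest.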 What follows is part of a selection rich in actives, with near analogues and random picks from the rest.

Biological target: Trace amine-associated receptor 1 (Homo sapiens) (UniProt Q96RJ0)
Test: human TAAR1 antagonists, primary screen, Fluo-8 calcium fluorescence, CHO RD-HGA16 cells (AID 624466);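 also: 0% = DMSO plus EC80 beta-PEA response and 100% = DMSO alone without agonist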
Conditions: CHO RD-HGA16 TAAR1, Fluo-8 calcium fluorescence, antagonist; at 3 µM; stronger effect = higher value
Summary of the method: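 System: RD-HGA16 CHO cells with stable hTAAR1 and Gα16 | Probe or stimulus: EC80 β-phenethylamine stimulus | Dosing: 3 µM, single point | Times: Dye loading 75 min at 37 °C, then 30 min room temperature | Measured by: Fluo-8 calcium-sensitive fluorescence | Read-out basis: % inhibition of agonist calcium response | Replicates: n of 1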

Sequence of Trace amine-associated receptor 1 (Homo sapiens) (Q96RJ0 whole entry, looked up): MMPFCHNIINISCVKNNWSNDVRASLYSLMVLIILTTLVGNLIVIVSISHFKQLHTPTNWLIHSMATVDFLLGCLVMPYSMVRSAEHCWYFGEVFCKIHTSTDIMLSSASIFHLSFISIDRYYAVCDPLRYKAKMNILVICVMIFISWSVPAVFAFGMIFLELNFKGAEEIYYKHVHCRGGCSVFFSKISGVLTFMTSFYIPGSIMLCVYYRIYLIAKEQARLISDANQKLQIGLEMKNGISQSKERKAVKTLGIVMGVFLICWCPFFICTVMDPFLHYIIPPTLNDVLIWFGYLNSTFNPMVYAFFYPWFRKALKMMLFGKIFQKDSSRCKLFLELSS

Compound | inhibition
CC(C)Nc1nnc(SC(C)C(=O)N(C)C2CCCCC2)s1 (stereo not drawn) | -5.6% (inactive)
O=C(CN(c1ccc2c(c1)OCCO2)S(=O)(=O)c1ccccc1)Nc1ccc2c(c1)OCO2 | 54% (active)
CC(C)c1ccc(NC(=O)Cn2ncc3ccccc32)cc1 | -7.65% (inactive)
Cc1noc(C)c1S(=O)(=O)N(CC(=O)Nc1ccc2c(c1)OCCO2)c1ccc(C(C)C)cc1 | 52.7% (active)
COc1ccc(NS(=O)(=O)c2ccc(N3CCOCC3)c(NC(=O)/C=C/C(=O)O)c2)cc1 | -2.93% (inactive)
CCOc1ccccc1C(=O)N1CCC[C@@H]1C(=O)N1CCC[C@H]1C(=O)NCc1ccccc1 | -5.66% (inactive)
COc1cc(/C=N\NC(=O)c2nonc2N)c(OC)cc1Br | -10.8% (inactive)
COc1cccc(CNC(=O)[C@H]2CCCN2C(=O)[C@H]2CCCN2C(=O)c2cc(F)cc(F)c2)c1 | 4.19% (inactive)
CS(=O)(=O)N1CCc2cc(C(=O)Nc3ccccc3Br)ccc21 | 23.9% (inactive)
COc1ccc(CCNC(=O)c2ccccc2-c2ccccc2C(=O)O)cc1OC | -6.06% (inactive)
C/C(=N/O)c1ccc(N2C(=O)C3C4C=CC(C3C2=O)C2C3C(=O)N(c5ccc(/C(C)=N/O)cc5)C(=O)C3C42)cc1 (stereo not drawn) | -2.86% (inactive)
Cc1ccc(NC(=O)c2ccc(CSc3ncnc4nc[nH]c34)cc2)c(C)c1 | 56.7% (active)
COc1cccc(NC(=O)N(C)C[C@@H]2OCc3cn(nn3)CCCC(=O)N([C@@H](C)CO)C[C@H]2C)c1 | -3.32% (inactive)
CCO/C([O-])=N/c1c[n+](N2CCOCC2)no1 | -14.5% (inactive) and -7.68% (inactive)
COc1ccc(-n2c(-c3ccc(Cl)cc3)n[nH]c2=S)c(OC)c1 | -24.1% (inactive)
COc1ccc(CNC(=O)CN(Cc2ccccc2Cl)C(=O)c2csnn2)cc1 | 10.7% (inactive)
CC(C)(C)Nc1c(N)c(=O)oc2ccccc12 | 15% (inactive)
N#Cc1cccc(C(=O)NCC2CCN(C(=O)C(=O)c3cc4ccccc4o3)CC2)c1 | -5.41% (inactive)
Nc1nonc1-n1nnc(C(=O)N/N=C/c2cc(Br)ccc2O)c1CSC1=NCCS1 | 18.1% (inactive)
C=CCn1c(SCc2c(C(=O)OC)sc(N)c2C(=O)OC)nnc1-c1ccc(Cl)cc1 | 34.7% (inactive)
CC(=O)NC(=S)NNC(=O)c1ccc(Br)cc1 | 25.8% (inactive)
Cn1c(-c2ccc(F)cc2)cnc1SCC(=O)NCc1ccco1 | -3.37% (inactive)
C[C@@H](CN1C2=NC[C@@H](Cc3ccccc3)N2C[C@H]1Cc1ccc(O)cc1)NC(=O)CCC1CCCCC1 | -6.17% (inactive)
